Measured values: article PMC10784678 (Food Chemistry: X, 2023)
In brackets after ≈: the same amount, converted by molar mass. Like-named read-outs stand apart in the source and are kept apart here.

Legend:
DPP-IV [1] = target: T1, DPP-IV (Homo sapiens, UniProt P27487); assay: biochemical
DPP-IV [2] = target: T1, DPP-IV; details: read-out: IC50 DPP-IV; ref Li et al., 2022; cited from earlier work
[3] = DPPH radical scavenging activity; details: positive control
In short: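 Test fractions in 80 % methanol at 2–14 µg/mL; positive control at 1–7 µg/mL. 50 µL sample plus 200 µL 0.1 mM DPPH in methanol, kept from light and shaken 30 min, then read at 517 nm.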

[4] = ABTS radical scavenging activity; details: positive control
In short: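 Test fractions in 70 % ethanol at 2–8 µg/mL; positive control at 1–7 µg/mL. Radical made by holding 7 mM ABTS with 0.14 M K₂S₂O₈ for 14 h, then diluted 35-fold in anhydrous ethanol. Sample mixed with radical solution, 6 min dark at 30°C, A734.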

Caco-2 cells [5] = assay: Inhibition of H2O2-induced intracellular ROS production; type: cell-based; details: positive control 10 μg/mL, 1.0 mmol/L H2O2 6 h; H2O2 group 181.61 %
Caco-2 cells [6] = assay: Cytoprotective activity against H2O2-induced cell apoptosis; type: cell-based; details: positive control 10 μg/mL; H2O2 group 23.84 %, control 3.92 %
α-glucosidase = α-glucosidase (Saccharomyces cerevisiae, UniProt P53341); details: read-out: IC50 α-glucosidase; ref Tan et al. (2017); cited from earlier work
α-glucosidase, sequence (P53341 whole entry): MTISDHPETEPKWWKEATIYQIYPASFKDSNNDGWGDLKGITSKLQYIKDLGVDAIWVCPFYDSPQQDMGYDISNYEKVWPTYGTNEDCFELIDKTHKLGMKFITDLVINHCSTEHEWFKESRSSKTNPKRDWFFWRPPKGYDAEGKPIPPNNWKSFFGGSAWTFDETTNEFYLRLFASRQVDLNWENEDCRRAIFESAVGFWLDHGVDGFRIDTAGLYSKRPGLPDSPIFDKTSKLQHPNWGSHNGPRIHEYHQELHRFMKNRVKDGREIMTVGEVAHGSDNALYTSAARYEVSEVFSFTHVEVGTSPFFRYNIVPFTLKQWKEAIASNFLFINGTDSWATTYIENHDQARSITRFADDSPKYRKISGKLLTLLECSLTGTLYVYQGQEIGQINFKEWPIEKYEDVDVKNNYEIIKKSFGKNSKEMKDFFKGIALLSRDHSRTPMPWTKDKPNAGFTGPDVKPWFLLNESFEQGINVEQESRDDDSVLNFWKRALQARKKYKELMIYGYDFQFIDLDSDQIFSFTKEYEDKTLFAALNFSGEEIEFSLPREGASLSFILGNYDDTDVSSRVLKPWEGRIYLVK

[7] = read-out: IC50 DPP-Ⅳ, phenolic standards

T1 sequence (P27487 whole entry): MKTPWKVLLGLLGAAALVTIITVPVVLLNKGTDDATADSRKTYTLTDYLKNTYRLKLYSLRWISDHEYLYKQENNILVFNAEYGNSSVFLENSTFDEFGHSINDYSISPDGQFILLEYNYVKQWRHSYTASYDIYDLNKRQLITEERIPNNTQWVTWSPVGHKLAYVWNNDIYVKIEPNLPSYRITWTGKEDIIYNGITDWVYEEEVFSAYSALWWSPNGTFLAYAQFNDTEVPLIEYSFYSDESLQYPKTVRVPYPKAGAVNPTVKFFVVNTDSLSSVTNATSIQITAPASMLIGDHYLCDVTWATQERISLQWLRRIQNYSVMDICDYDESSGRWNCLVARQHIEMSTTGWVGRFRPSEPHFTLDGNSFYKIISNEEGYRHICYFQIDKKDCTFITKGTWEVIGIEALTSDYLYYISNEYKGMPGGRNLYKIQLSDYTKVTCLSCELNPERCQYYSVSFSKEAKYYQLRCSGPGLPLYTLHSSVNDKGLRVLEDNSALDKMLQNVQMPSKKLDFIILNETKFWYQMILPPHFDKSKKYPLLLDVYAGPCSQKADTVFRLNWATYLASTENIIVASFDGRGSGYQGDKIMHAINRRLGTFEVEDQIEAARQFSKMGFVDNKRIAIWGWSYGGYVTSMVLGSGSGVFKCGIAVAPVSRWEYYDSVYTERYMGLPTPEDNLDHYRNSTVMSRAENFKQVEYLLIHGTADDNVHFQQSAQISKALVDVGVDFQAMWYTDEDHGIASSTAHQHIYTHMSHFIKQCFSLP

Compound | IC50 (DPP-IV [1]) [µM] | other results
Oc1cc(O)c2c(c1)O[C@H](c1ccc(O)c(O)c1)[C@@H](O)C2 [(+) - Catechin] |  | IC50 (DPP-IV [1]; [7]): 132.8 ± 0.99 µM
COC(=O)[C@]1(O)C[C@@H](O)[C@@H](O)[C@H](OC(=O)/C=C/c2ccc(O)c(O)c2)C1 [Methyl chlorogenic acid] |  | IC50 (DPP-IV [1]; [7]): 192 ± 1.93 µM
Oc1cc(O)c2c(c1)O[C@H](c1ccc(O)c(O)c1)[C@H](O)[C@H]2c1c(O)cc(O)c2c1O[C@H](c1ccc(O)c(O)c1)[C@@H](O)C2 [Procyanidin B1] | > 200 | 
O=C(O)c1ccc(O)c(O)c1 [Protocatechuic acid] | > 200 | 
O=C(O)[C@]1(O)C[C@@H](O)[C@@H](O)[C@H](O)C1 [Quinic acid] | > 200 | 
O=C(O)c1ccccc1O [Salicylic acid] | > 200 | 
O=C1c2c(O)cc(O)cc2OC(c2ccc(O)c(O)c2)C1O (centres unmarked) [Taxifolin] | 78.92 ± 0.62 | 
O=C1O[C@H]([C@@H](O)CO)C(O)=C1O [Vc] |  | IC50 DPPH radical scavenging [3]: 1.93 ± 0.01 µg/mL (≈ 11 µM); IC50 ABTS radical scavenging [4]: 3.58 ± 0.03 µg/mL (≈ 20.3 µM); intracellular ROS level (Caco-2 cells [5]): 110.92%; apoptosis rate (Caco-2 cells [6]): 6.58%
Oc1cc(O)c2c(c1)O[C@H](c1ccc(O)c(O)c1)[C@@H](O)C2 [catechin] |  | IC50 (α-glucosidase): 13.4 µM

More lines, main results first:

IC50 (DPP-IV [1]) [µM] | Compound | other results
104.3 ± 0.95 | Oc1cc(O)c2c(c1)O[C@H](c1ccc(O)c(O)c1)[C@H](O)C2 [(-) - Epicatechin] | 
162.48 ± 0.16 | O=C(O)/C=C/c1ccc(O)c(O)c1 [Caffeic acid] | 
31.2 ± 2.58 | O=C(/C=C/c1ccc(O)c(O)c1)O[C@@H]1C[C@](O)(C(=O)O)C[C@@H](O)[C@H]1O [Chlorogenic acid] | IC50 (DPP-IV [2]): 78.8 µM
81.9 ± 2.54 | Oc1cc(O)c2c(c1)O[C@H](c1cc(O)c(O)c(O)c1)[C@@H](O)C2 [Gallocatechin] | 
